Results collected from several papers.
Compare with care: the assays were run in different laboratories.
BMP2K: BMP-2-inducible protein kinase (BMP2K, Homo sapiens, UniProt Q9NSY1)
murC: UDP-N-acetylmuramate--L-alanine ligase (murC, Escherichia coli K-12, UniProt P17952)
MTNR1A: Melatonin receptor type 1A (MTNR1A, Homo sapiens, UniProt P48039)
Trypanothione synthetase: Trypanothione synthetase (Trypanosoma cruzi, UniProt Q9GT49)

O=C(NCCCNc1nc(Nc2cccc(NC(=O)N3CCCC3)c2)ncc1C1CC1)C1CCC1  remaining activity (BMP2K; enzyme activity, inhibitor, radiometric; 1 µM): 8%
N#Cc1ccc(COc2ccccc2C=NNS(=O)(=O)c2ccccc2[N+](=O)[O-])cc1  remaining activity (murC; enzyme activity, inhibitor, absorbance; 100 µM): 95%
COc1cc(NC(C)=O)c(Cl)cc1C(=O)Nc1nccs1  inhibition (5-hydroxytryptamine receptor 2C (HTR2C, Homo sapiens, UniProt P28335); ligand displacement, radioligand; 10 µM): 48.8%
COc1cc(I)c2[nH]cc(CCNC(C)=O)c2c1  Emax (MTNR1A; β-arrestin recruitment, agonist; CHO-K1; 90 min): 95%
Cc1nn(CC(F)(F)F)cc1Nc1ncc(C2CC2)c(NCCCNC(=O)C2CCC2)n1  remaining activity (BMP2K; enzyme activity, inhibitor, radiometric; 1 µM): 73%
O=[N+]([O-])c1cccc(COc2ccccc2C=NNS(=O)(=O)c2ccc3ccccc3c2)c1  remaining activity (murC; enzyme activity, inhibitor, absorbance; 50 µM): 65%
Oc1ccc(-c2nc(-c3ccncc3)c(-c3ccc(F)cc3)[nH]2)cc1  ΔTm (BRWD3 (Homo sapiens, UniProt Q6RI45); thermal stability, DSF; 10 µM): 0.66 °C
CNC(=O)CN1C(=O)Cc2c([nH]c3ccc(Br)cc23)-c2ccc(Cl)cc21  inhibition (Trypanothione synthetase; enzyme activity, inhibitor, absorbance; 30 µM): 22.8%
N#Cc1ccc(COc2ccccc2C=NNS(=O)(=O)c2ccc3ccccc3c2)cc1  remaining activity (murC; enzyme activity, inhibitor, absorbance; 100 µM): 36%
Cc1nn(CC(F)(F)F)cc1Nc1ncc(C2CC2)c(NCCc2c[nH]cn2)n1  remaining activity (BMP2K; enzyme activity, inhibitor, radiometric; 1 µM): 96%
FC(F)(F)Oc1cccc(-c2cnc3ccc(-c4ccncc4)nn23)c1  activity vs control (Serine/threonine-protein kinase SIK3 (SIK3, Homo sapiens, UniProt Q9Y2K2); enzyme activity, inhibitor, radiometric; 1 µM): 93%
Cc1cc(NC(=O)c2cccc3cc(-c4cccc5[nH]nc(N)c45)ccc23)ccc1F  activity vs control (MAPK/MAK/MRK overlapping kinase (MOK, Homo sapiens, UniProt Q9UQ07); enzyme activity, inhibitor; 0.1 µM): 95%
Cc1nn(CC(F)(F)F)cc1Nc1ncc(Br)c(NCCCNC(=O)C2CCC2)n1  remaining activity (BMP2K; enzyme activity, inhibitor, radiometric; 1 µM): 19%
O=C(c1ccc(F)cc1)N(Cc1ccccc1)C1CCCCC1  inhibition (Substance-P receptor (TACR1, Homo sapiens, UniProt P25103); cell-free assay; 10 µM): 20%
c1cc(CN2CCOCC2)cc(Nc2ncc(C3CC3)c(NCCc3c[nH]cn3)n2)c1  remaining activity (BMP2K; enzyme activity, inhibitor, radiometric; 1 µM): 18%
COc1cc2c(CCNC(C)=O)c[nH]c2cc1I  Emax (MTNR1A; β-arrestin recruitment, agonist; CHO-K1; 90 min): 101%
Cc1ccc(C(=O)Nc2ccc(CN3CCN(C)CC3)c(C(F)(F)F)c2)cc1C#Cc1cnc2cccnn12  remaining signal (Serine/threonine-protein kinase MRCK gamma (CDC42BPG, Homo sapiens, UniProt Q6DT37); cell-free assay; 23.5 nM): 100%
CCc1ccc2scc(CCNC(C)=O)c2c1  Emax (MTNR1A; cAMP, agonist, TR-FRET; CHO-K1; 20 min): 75%
O=C(Nc1ccc(N2C(=O)c3ccccc3C2=O)c(Cl)c1)c1ncccc1Cl  Emax (Metabotropic glutamate receptor 1 (Grm1, Rattus norvegicus, UniProt P23385); calcium signal, positive allosteric modulator; T-REx-293): 77%
NC(=O)CN1C(=O)Cc2c([nH]c3ccc(Br)cc23)-c2ccc(Cl)cc21  inhibition (Trypanothione synthetase; enzyme activity, inhibitor, absorbance; 30 µM): 5.2%
COc1ccc2c(c1)C(CNC(N)=O)Cc1ccccc1C2 (stereo not drawn)  Emax (MTNR1A; GTPγS binding, agonist, radiometric; cell membranes): 8%
N#Cc1ccc(COc2ccccc2C=NNS(=O)(=O)Cc2ccccc2F)cc1  remaining activity (murC; enzyme activity, inhibitor, absorbance; 100 µM): 59%
COc1ccc2ncn(CCNC(C)=O)c2c1  Emax (MTNR1A; GTPγS binding, agonist, radiometric; cell membranes): 53%
CCN(Cc1ccccc1C(F)(F)F)C(=O)C1CCN(S(=O)(=O)c2ccc3[nH]ncc3c2)CC1  inhibition (B2 bradykinin receptor (BDKRB2, Homo sapiens, UniProt P30411); ligand displacement, radioligand; 10 µM): 11%
